Data set [1] relates to Enterococcus faecalis. The experiment in a line: Antimicrobial activity against Enterococcus faecalis ATCC 29212 assessed as growth inhibition incubated overnight at 37degC by visual and photometry based method. The format is functional.
The test system of data set [2] is Staphylococcus aureus. The experiment in a line: Antimicrobial activity against Staphylococcus aureus ATCC 25923 assessed as growth inhibition incubated overnight at 37degC by visual and photometry based method. The data set is classed as functional.
Data set [3] has as its system Streptococcus agalactiae. The experiment in a line: Antimicrobial activity against Streptococcus agalactiae ATCC 12386 assessed as growth inhibition incubated overnight at 37degC by visual and photometry based method. The format is functional.
Data set [4] concerns Escherichia coli. The experiment in a line: Antimicrobial activity against Escherichia coli ATCC 25922 assessed as growth inhibition incubated overnight at 37degC by visual and photometry based method. The format is functional.
For data set [5], the system named is Pseudomonas aeruginosa. As to the kind of experiment: Antimicrobial activity against Pseudomonas aeruginosa ATCC 27853 assessed as growth inhibition incubated overnight at 37degC by visual and photometry based method. The data set is classed as functional.
For data set [6], the system named is HepG2. The experiment in a line: Cytotoxicity against human HepG2 cells incubated for 24 hrs by CellTiter 96 aqueous one solution reagent based assay. The format is cell-based. The conditions noted are these: HepG2, 24 h. The gist of the method:
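HepG2 seeded 20,000 cells/well overnight, then exposed 24 h to a concentration range in serum-free MEM Earle's (gentamycin, NEAA, pyruvate, alanyl-glutamine); MTS reagent 1 h, absorbance 485 nm; % survival versus medium and Triton X-100 controls; EC50 from four-parameter normalized nonlinear regression.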

Data set [7] in a line: Selectivity index, ratio of EC50 for human HepG2 cells to MIC for Streptococcus agalactiae ATCC 12386. The format is toxicity. Conditions: read-out: Selectivity Index. Put shortly: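 Selectivity index computed as HepG2 EC50 (24 h MTS assay) divided by S. agalactiae MIC.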
The subject of data set [8] is Staphylococcus epidermidis. The experiment in a line: Inhibition of biofilm formation of Staphylococcus epidermidis incubated overnight at 37degC by crystal violet based assay. The format is functional.
The test system of data set [9] is Escherichia coli. The experiment in a line: Antimicrobial activity against Escherichia coli ATCC 25922 assessed as growth inhibition =<64 ug/ml incubated overnight at 37degC by visual and photometry based method. The data set is classed as functional.
Data set [10] concerns Staphylococcus aureus. The experiment in a line: Antimicrobial activity against Staphylococcus aureus ATCC 25923 assessed as growth inhibition =<64 ug/ml incubated overnight at 37degC by visual and photometry based method. The format is functional.
Data set [11] has as its system Enterococcus faecalis. The experiment in a line: Antimicrobial activity against Enterococcus faecalis ATCC 29212 assessed as growth inhibition at =<64 ug/ml incubated overnight at 37degC by visual and photometry based method. The format is functional.
In data set [12] the test system is Pseudomonas aeruginosa. As to the kind of experiment: Antimicrobial activity against Pseudomonas aeruginosa ATCC 27853 assessed as growth inhibition =<64 ug/ml incubated overnight at 37degC by visual and photometry based method. The data set is classed as functional.

The source made the active and inactive calls. The calls are words filed in the database; no cut-off is given here.

In the case of `CCCCCCCOc1ccc(-n2cc(C(=O)NCCNC(=N)N)nn2)cc1.Cl`, the MIC came out at 16 µg/mL in data set [1]; 4 µg/mL in data set [2]; 8 µg/mL in data set [3]; 8 µg/mL in [4]; 8 µg/mL in data set [5]; 4 µg/mL in [8]. In addition, a half-maximal effect in [6] (EC50) was put at 23.8 µg/mL. In data set [7], the selectivity ratio was found to be 2.97.
Consider `CCCCCCCn1cc(C(=O)N2CCNCC2)nn1`, for which the MIC entry in [1], in data set [2], in data set [3], in data set [4] and in data set [5] was “inactive” in each case.
As for `CCCCCCCn1cc(C(=O)NCCNC(=N)N)nn1`, the MIC result in data set [1], in [2], in [3], in data set [4] and in data set [5] was “inactive” throughout.
As to `CCCCCCCn1cc(C(=O)N2CCN(C(=N)N)CC2)nn1`, the MIC entry in [1], in data set [2], in data set [3], in [4] and in data set [5] was “inactive” throughout.
For `CC(C)(C)c1cc(COc2ccc(-n3cc(C(=O)NCCN)nn3)cc2)cc(C(C)(C)C)c1.Cl`, the MIC in data set [1] turned out to be 8 µg/mL; in data set [3] it was 2 µg/mL; in data set [5] it was 16 µg/mL; in data set [8] it was 8 µg/mL. Moreover, the “growth inhibition (GI)” value in data set [9] and in data set [10] was “inactive” each time. Besides, in data set [6], it took 2.9 µg/mL to reach a half-maximal effect (EC50). In addition, the selectivity ratio in data set [7] stood at 1.44.
For GENTAMICIN, the MIC stood at 10 µg/mL in [1], 0.13 µg/mL in data set [2] and 4 µg/mL in data set [3].
As to `N=C(N)N1CCN(C(=O)c2cn(C34CC5CC(CC(C5)C3)C4)nn2)CC1`, the MIC result in [1], in [2], in data set [3], in [4] and in data set [5] was “inactive” each time.
Take `NCCNC(=O)c1cn(C23CC4CC(CC(C4)C2)C3)nn1`: the MIC result in data set [1], in data set [2], in data set [3], in data set [4] and in [5] was “inactive” in each case.
As for `CN1CCN(C(=O)c2cn(Cc3cc(C(C)(C)C)cc(C(C)(C)C)c3)nn2)CC1`, the MIC entry in data set [1], in [2], in [3], in data set [4] and in data set [5] was “inactive” each time.
Take `CC(C)(C)c1ccc(Cn2cc(C(=O)NCCN)nn2)cc1`: the MIC result in data set [1], in [2], in data set [3], in data set [4] and in data set [5] was “inactive” in each case.
Regarding `CC(C)(C)c1ccc(Cn2cc(C(=O)N3CCNCC3)nn2)cc1`, the MIC result in [1], in [2], in data set [3], in data set [4] and in data set [5] was “inactive” each time.
As for `C/C(=N\NC(=N)N)c1cn(Cc2cc(C(C)(C)C)cc(C(C)(C)C)c2)nn1.Cl`, the MIC in data set [1] is 8 µg/mL; in data set [2], 4 µg/mL; in [3] it was 4 µg/mL; in data set [4], 8 µg/mL; in data set [5] it was 8 µg/mL; in data set [8] it was 4 µg/mL. In data set [6], a half-maximal response (EC50) required 2.3 µg/mL. In addition, the selectivity ratio in [7] is 0.57.
With `CC(C)(C)c1cc(Cn2cc(C(=O)N3CCNCC3)nn2)cc(C(C)(C)C)c1.Cl`, the MIC in data set [2], in [3] and in [4] was 64 µg/mL in each case. Further, the “growth inhibition (GI)” value in [11] and in data set [12] was “inactive” throughout.
As for `CCCCCCCOc1ccc(-n2cc(C(=O)NCCN)nn2)cc1.Cl`, the MIC was found to be 4 µg/mL in data set [2], 8 µg/mL in [3], 16 µg/mL in data set [5] and 4 µg/mL in [8]. The “growth inhibition (GI)” value in [11] and in [9] was “inactive” in each case. Besides, the midpoint of the response in [6], the EC50, lay at 3.5 µg/mL. In addition, in [7], the selectivity ratio worked out at 0.44.
In the case of `CC(C)(C)c1cc(COc2ccc(-n3cc(C(=O)NCCNC(=N)N)nn3)cc2)cc(C(C)(C)C)c1.Cl`, the MIC in data set [1] worked out at 16 µg/mL; in [2] it was 8 µg/mL; in data set [3], 4 µg/mL; in data set [8] it was 2 µg/mL. Moreover, the “growth inhibition (GI)” value in [9] and in data set [12] was “inactive” in each case. In addition, the response in data set [6] was half-maximal at 16.2 µg/mL (EC50). Besides, the selectivity ratio in data set [7] is 4.04.
In the case of `CCCCCCCn1cc(C(=O)NCCN)nn1`, the MIC result in [1], in [2], in data set [3], in data set [4] and in data set [5] was “inactive” throughout.
Turning to `CC(C)(C)c1ccc(Cn2cc(C(=O)NCCNC(=N)N)nn2)cc1`, the MIC entry in data set [1], in data set [2], in [3], in data set [4] and in data set [5] was “inactive” throughout.
As to `CC(C)(C)c1cc(Cn2cc(C(=O)NCCNC(=N)N)nn2)cc(C(C)(C)C)c1.Cl`, the MIC in data set [1] was found to be 64 µg/mL; in data set [2], 32 µg/mL; in data set [3], 16 µg/mL; in [4] it was 64 µg/mL; in data set [5] it was 32 µg/mL.
In the case of `CCCCCCCOc1ccc(-n2cc(/C(C)=N/NC(=N)N)nn2)cc1.O=C(O)C(F)(F)F`, the MIC stood at 32 µg/mL in data set [1]; 8 µg/mL in data set [3]; 16 µg/mL in [4]; 64 µg/mL in [5]; 8 µg/mL in [8]. The “growth inhibition (GI)” value in data set [10] is “inactive”. In addition, in [6], it took 2 µg/mL to reach a half-maximal effect (EC50). In [7], the selectivity ratio is 0.25.
On to `CC(C)(C)c1cc(-n2cc(C(=O)NCCNC(=N)N)nn2)cc(C(C)(C)C)c1.Cl`, for which the MIC in data set [1] came out at 16 µg/mL; in data set [2] it was 8 µg/mL; in data set [3], 8 µg/mL; in [4], 16 µg/mL; in data set [5], 16 µg/mL; in data set [8], 4 µg/mL. For the same molecule, the response in [6] was half-maximal at 31.3 µg/mL (EC50). For the same molecule, the selectivity ratio in data set [7] was determined as 3.91.
As for `O=C(c1cn(C23CC4CC(CC(C4)C2)C3)nn1)N1CCNCC1`, the MIC entry in [1], in [2], in [3], in [4] and in [5] was “inactive” each time.
As for `N=C(N)NCCNC(=O)c1cn(C23CC4CC(CC(C4)C2)C3)nn1`, the MIC entry in data set [1], in [2], in [3], in [4] and in data set [5] was “inactive” throughout.
In the case of `CN1CCN(C(=O)c2cn(C34CC5CC(CC(C5)C3)C4)nn2)CC1`, the MIC result in [1], in [2], in data set [3], in data set [4] and in [5] was “inactive” each time.
`CCCCCCCn1cc(C(=O)N2CCN(C)CC2)nn1`: the MIC entry in data set [1], in data set [2], in [3], in [4] and in [5] was “inactive” each time.
For the molecule `CC(C)(C)c1cc(Cn2cc(C(=O)NCCN)nn2)cc(C(C)(C)C)c1.Cl`, the MIC in data set [2] came to 64 µg/mL; in [3] it was 64 µg/mL; in [4], 32 µg/mL; in [5], 64 µg/mL. In addition, in data set [11], the “growth inhibition (GI)” value was “inactive”.
On to `C/C(=N\NC(=N)N)c1cn(-c2cc(C(C)(C)C)cc(C(C)(C)C)c2)nn1.O=C(O)C(F)(F)F`, for which the MIC in data set [1] came out at 4 µg/mL; in data set [2], 4 µg/mL; in data set [3], 2 µg/mL; in data set [4], 4 µg/mL; in [5], 16 µg/mL; in data set [8], 4 µg/mL. Also, the midpoint of the response in data set [6], the EC50, lay at 2.6 µg/mL. Also, the selectivity ratio in data set [7] came out at 1.32.
Turning to `CN1CCN(C(=O)c2cn(Cc3ccc(C(C)(C)C)cc3)nn2)CC1`, the MIC entry in data set [1], in data set [2], in data set [3], in data set [4] and in [5] was “inactive” throughout.
`CC(C)(C)c1cc(Cn2cc(C(=O)N3CCN(C(=N)N)CC3)nn2)cc(C(C)(C)C)c1.Cl`: the results for the MIC in data set [2], in data set [3] and in data set [5] were 64 µg/mL, 32 µg/mL and 64 µg/mL, respectively. The “growth inhibition (GI)” value in [11] and in data set [9] was “inactive” each time.

These data come from ChEMBL document CHEMBL4043163, “Methyl propiolate and 3-butynone: Starting points for synthesis of amphiphilic 1,2,3-triazole peptidomimetics for antimicrobial evaluation” (Bioorg Med Chem, 2017).
